{
  "source": "ChEMBL document CHEMBL1149434",
  "about": "(J Med Chem, 2006)",
  "key": {"RAW264.7 [1]": {"test_system": "RAW264.7", "assay": "Ability to suppress the production of reactive oxygen intermediates by activated RAW 264.7 macrophages from BALB/c mice at 4 ug/ml", "type": "functional, Mus musculus", "how_it_was_run": "(§1)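 RAW 264.7 cells were grown in DMEM with 5% FCS and LPS-activated (1 µg/mL, 24 h). Cells (5 × 10^5 in 0.5 mL) were incubated 24 h with cannabinoids dissolved in ethanol and diluted in Hanks. Luminol and zymosan were then added and chemiluminescence was read immediately. Mean ± SD of three pooled experiments.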"}, "RAW264.7 [2]": {"test_system": "RAW264.7", "assay": "Ability to suppress the production of reactive oxygen intermediates by activated RAW 264.7 macrophages from BALB/c mice at 8 ug/ml", "type": "functional", "how_it_was_run": "as §1"}, "[3]": {"test_system": "Peritoneal macrophage cell", "assay": "Ability to suppress […] production by LPS-activated peritoneal macrophages form C57BL/6 mice at 4 ug/ml", "type": "functional, cell-based", "conditions": "Mus musculus", "how_it_was_run": "(§2)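 Elicited peritoneal macrophages were prepared as for TNF. They were exposed to ethanol-dissolved cannabinoids diluted in DMEM, plus LPS 1 µg/mL, for 24 h. Nitrite in 100 µL supernatant was mixed with an equal volume of Griess reagent for 10 min at room temperature and read at 550 nm. Values came from a nitrite standard curve. Mean ± SD of three pooled experiments.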"}, "[4]": {"test_system": "Peritoneal macrophage cell", "assay": "Ability to suppress […] production by LPS-activated peritoneal macrophages form C57BL/6 mice at 8 ug/ml", "type": "functional, cell-based", "conditions": "Mus musculus", "how_it_was_run": "as §2"}, "[5]": {"test_system": "Peritoneal macrophage cell", "assay": "Ability to suppress TNFalpha production by LPS-activated peritoneal macrophages form C57BL/6 mice at 8 ug/ml", "type": "functional"}, "[6]": {"test_system": "Peritoneal macrophage cell", "assay": "Ability to suppress […] production by LPS-activated peritoneal macrophages form C57BL/6 mice at 1 ug/ml", "type": "functional, cell-based", "conditions": "Mus musculus", "how_it_was_run": "as §2"}, "[7]": {"test_system": "Peritoneal macrophage cell", "assay": "Ability to suppress TNFalpha production by LPS-activated peritoneal macrophages form C57BL/6 mice at 4 ug/ml", "type": "functional, cell-based", "conditions": "Mus musculus"}, "Cannabinoid receptor 1": {"molecular_target": "Cannabinoid receptor 1 (Rattus norvegicus, UniProt P20272)", "sequence (P20272 whole entry)": "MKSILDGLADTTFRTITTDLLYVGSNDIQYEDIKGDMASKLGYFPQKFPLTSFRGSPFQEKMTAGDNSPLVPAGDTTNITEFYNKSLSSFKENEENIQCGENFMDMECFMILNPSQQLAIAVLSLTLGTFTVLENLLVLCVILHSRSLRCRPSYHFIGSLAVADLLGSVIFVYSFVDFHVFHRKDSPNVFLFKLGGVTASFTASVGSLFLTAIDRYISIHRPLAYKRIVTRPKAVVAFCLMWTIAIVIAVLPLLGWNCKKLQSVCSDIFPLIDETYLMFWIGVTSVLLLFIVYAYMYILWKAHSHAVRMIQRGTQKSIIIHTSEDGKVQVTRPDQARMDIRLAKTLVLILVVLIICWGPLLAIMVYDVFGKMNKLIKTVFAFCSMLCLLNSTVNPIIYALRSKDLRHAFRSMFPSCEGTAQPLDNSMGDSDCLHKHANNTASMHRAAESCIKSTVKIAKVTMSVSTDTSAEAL", "assay": "Displacement of [3H]HU243 from CB1 receptor in Sabra rat brain"}},
  "note": "Activity calls are given as the source filed them. The rule behind the calls is not given here.",
  "data": [
    {"smiles": "C=C(C)[C@@H]1CCC(C)=C[C@H]1c1c(O)cc(CCCCC)cc1O", "note": "[CANNABIDIOL]", "values": [
      {"measurement": "Activity", "setting": "RAW264.7 [1]", "result": 12, "unit": "%"},
      {"measurement": "Activity", "setting": "RAW264.7 [2]; Mus musculus", "result": "Active"},
      {"measurement": "Activity", "setting": "[3]", "result": "Active"},
      {"measurement": "Activity", "setting": "[4]", "result": "Active"},
      {"measurement": "Activity", "setting": "[5]; Mus musculus", "result": "Active"}
    ]},
    {"smiles": "CCCCCc1cc(O)c(C2CC(C)CC[C@H]2C(C)C)c(O)c1", "note": "(some centres not stated)", "values": [
      {"measurement": "Activity", "setting": "RAW264.7 [1]; Mus musculus", "result": "Active"},
      {"measurement": "Activity", "setting": "[3]", "result": "Active"},
      {"measurement": "Activity", "setting": "[4]", "result": "Active"},
      {"measurement": "Activity", "setting": "[6]", "result": "Active"},
      {"measurement": "Activity", "setting": "[7]", "result": "Active"},
      {"measurement": "Ki", "setting": "Cannabinoid receptor 1", "result": 145, "unit": "nM"}
    ]},
    {"smiles": "C=C(C)[C@@H]1CCC(C)=CC1c1c(O)cc(C(C)(C)CCCCCC)cc1O", "note": "(some centres not stated)", "values": [
      {"measurement": "Activity", "setting": "RAW264.7 [1]; Mus musculus", "result": "Active"},
      {"measurement": "Activity", "setting": "RAW264.7 [2]", "result": 60, "unit": "%"},
      {"measurement": "Activity", "setting": "[3]", "result": "Active"},
      {"measurement": "Activity", "setting": "[4]", "result": "Active"},
      {"measurement": "Activity", "setting": "[7]", "result": "Active"},
      {"measurement": "Activity", "setting": "[5]", "result": 73, "unit": "%"},
      {"measurement": "Ki", "setting": "Cannabinoid receptor 1", "result": "> 10000", "unit": "nM"}
    ]},
    {"smiles": "CCCCCCC(C)(C)c1cc(O)c(C2CC(C)CC[C@H]2C(C)C)c(O)c1", "note": "(some centres not stated)", "values": [
      {"measurement": "Activity", "setting": "RAW264.7 [2]", "result": 25, "unit": "%"},
      {"measurement": "Activity", "setting": "[5]; Mus musculus", "result": "inactive"},
      {"measurement": "Ki", "setting": "Cannabinoid receptor 1", "result": 17, "unit": "nM"}
    ]},
    {"smiles": "CCCCCCC(C)(C)c1cc(O)c(C2C=C(C)CC[C@H]2C(C)C)c(O)c1", "note": "(some centres not stated)", "values": [
      {"measurement": "Activity", "setting": "RAW264.7 [1]; Mus musculus", "result": "inactive"},
      {"measurement": "Activity", "setting": "RAW264.7 [2]; Mus musculus", "result": "inactive"},
      {"measurement": "Activity", "setting": "[5]; Mus musculus", "result": "inactive"},
      {"measurement": "Ki", "setting": "Cannabinoid receptor 1", "result": 124, "unit": "nM"}
    ]},
    {"smiles": "CCCCCc1cc(O)c(C2C=C(C)CC[C@H]2C(C)C)c(O)c1", "note": "(some centres not stated)", "values": [
      {"measurement": "Activity", "setting": "RAW264.7 [1]; Mus musculus", "result": "Active"},
      {"measurement": "Activity", "setting": "[3]", "result": "Active"},
      {"measurement": "Activity", "setting": "[4]", "result": "Active"},
      {"measurement": "Activity", "setting": "[7]", "result": "Active"},
      {"measurement": "Ki", "setting": "Cannabinoid receptor 1", "result": "> 1000", "unit": "nM"}
    ]},
    {"smiles": "C=C(C)[C@@H]1CCC(C)CC1c1c(O)cc(CCCCC)cc1O", "note": "(some centres not stated)", "values": [
      {"measurement": "Activity", "setting": "[3]", "result": "Active"},
      {"measurement": "Activity", "setting": "[4]", "result": "Active"}
    ]}
  ]
}
